Assay results: ChEMBL document CHEMBL3259759, “Discovery of novel bacterial elongation condensing enzyme inhibitors by virtual screening” (Bioorg Med Chem Lett, 2014)

Experiments:
Escherichia coli = assay: Inhibition of Escherichia coli FabB at 200 uM by radiochemical assay
Summary of the method: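 Radiochemical condensing-enzyme assay with FabB, run per an earlier method except that lauryl-ACP replaced myristoyl-ACP. The lauryl-ACP was made with Vibrio harveyi acyl-ACP synthetase. Compounds were tested at a single final concentration of 200 μM, and inhibition is given as percent.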

[1] = Inhibition of Escherichia coli FabB by radiochemical assay
Summary of the method: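 Radiochemical condensing-enzyme assay with E. coli FabB, run as described earlier except that myristoyl-ACP was replaced by lauryl-ACP. The lauryl-ACP was made with Vibrio harveyi acyl-ACP synthetase. Compounds were first screened at a single final concentration of 200 μM, and selected compounds then went to dose-response testing to derive IC50.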

[2] = Inhibition of Staphylococcus aureus FabF by radiochemical assay

| Compound | inhibition (Escherichia coli) [%] | IC50 [1] [µM] | IC50 [2] [µM] |
| --- | --- | --- | --- |
| CN(Cc1ccsc1)Cn1c(=O)oc2ccccc21 | 30 | – | – |
| COc1cccc(CN(Cn2c(=O)oc3cc(Cl)ccc32)C2CC2)c1 | 28.3 | – | – |
| O=c1sc2ccc(Cl)cc2n1CN1CCCC1c1cccc(Br)c1 (racemic) | 36.1 | 303 | – |
| O=c1oc2cc(Br)ccc2n1CN1CCC2(CC1)OCCO2 | 32.7 | 600 | – |
| O=c1oc2ccccc2n1CN1CCCC1 | 24 | – | – |
| O=c1oc2ccc(Cl)cc2n1CN(CC1CCOC1)C1CC1 (racemic) | 36.7 | 350 | – |
| O=c1oc2ccccc2n1CN(Cc1ccc(F)cc1)C1CC1 | 5 | – | – |
| O=c1oc2cc(Cl)ccc2n1CN1CCCCC1c1ccccc1 (racemic) | 38 | – | – |
| O=c1oc2cc(Cl)ccc2n1CN(Cc1cccnc1)C1CC1 | 23.6 | – | – |
| O=c1oc2cc(Cl)ccc2n1CN1CCCC2(CCOCC2)C1 | 38.8 | – | – |
| CN(CCN1CCCC1)Cn1c(=O)oc2cc(Cl)ccc21 | 26.4 | – | – |
| O=c1oc2ccc(Cl)cc2n1CN1CCCC2(CCOCC2)C1 | 37.7 | 335 | – |
| N#Cc1ccc2oc(=O)n(CN3CCCC3c3cccc(Br)c3)c2c1 (racemic) | 42.1 | 253 | – |
| O=c1oc2ccccc2n1CN(Cc1ccsc1)C1CC1 | 37.8 | – | – |
| CN(Cc1cccc(O)c1)Cn1c(=O)oc2ccc(Cl)cc21 | 41.4 | – | – |
| O=c1oc2cc(Cl)ccc2n1CN(CC1CCOC1)C1CC1 (racemic) | 24.1 | 800 | – |
| O=c1oc2cc(Cl)ccc2n1CN(Cc1ccc(F)cc1)C1CC1 | 32.1 | – | – |
| O=c1oc2ccc(Cl)cc2n1CN1CCCC1c1cccc(Br)c1 (racemic) | 55.4 | 260 | – |
| CN(Cc1ccccc1)Cn1c(=O)oc2ccccc21 | 33.5 | 235 | 387 |
| O=c1oc2cc(Cl)ccc2n1CN(Cc1ccccn1)C1CC1 | 30 | – | – |
| CN(CC1CCCC1)Cn1c(=O)oc2ccc(Cl)cc21 | 17.7 | – | – |
| CC(CN(C)Cn1c(=O)oc2cc(Cl)ccc21)N1CCOCC1 (racemic) | 24.3 | – | – |
| O=c1oc2ccc(Cl)cc2n1CN1CCCCC1c1ccccc1 (racemic) | 30.4 | 415 | – |
| Cc1ccc2oc(=O)n(CN(CC3CCOC3)C3CC3)c2c1 (racemic) | 40.1 | – | – |
| COc1cccc(C2CCCN2Cn2c(=O)oc3cc(Cl)ccc32)c1 (racemic) | 36.4 | – | – |
| CN(CC1CCOCC1)Cn1c(=O)oc2cc(Cl)ccc21 | 31.7 | – | – |
| O=c1oc2cc(Br)ccc2n1CN(CC1CCCC1)C1CC1 | 17.7 | – | – |
| CN1CCC(CN(C)Cn2c(=O)oc3cc(Cl)ccc32)C1 (racemic) | 23.8 | – | – |
| COc1cccc(C2CCCN2Cn2c(=O)oc3ccc(Cl)cc32)c1 (racemic) | 37.1 | 305 | – |
| O=c1oc2ccc(Cl)cc2n1CN1CCC1c1ccccc1 (racemic) | 31.9 | – | – |
